# Experiments:
# [1] = target: T1, Prostaglandin E2 receptor EP1 subtype (Mus musculus, UniProt P35375); test: Displacement of [3H]-PGE2 from mouse EP1 receptor expressed in CHO cells after 20 mins by liquid scintillation counter; type: cell-based
# T1 sequence (P35375 whole entry): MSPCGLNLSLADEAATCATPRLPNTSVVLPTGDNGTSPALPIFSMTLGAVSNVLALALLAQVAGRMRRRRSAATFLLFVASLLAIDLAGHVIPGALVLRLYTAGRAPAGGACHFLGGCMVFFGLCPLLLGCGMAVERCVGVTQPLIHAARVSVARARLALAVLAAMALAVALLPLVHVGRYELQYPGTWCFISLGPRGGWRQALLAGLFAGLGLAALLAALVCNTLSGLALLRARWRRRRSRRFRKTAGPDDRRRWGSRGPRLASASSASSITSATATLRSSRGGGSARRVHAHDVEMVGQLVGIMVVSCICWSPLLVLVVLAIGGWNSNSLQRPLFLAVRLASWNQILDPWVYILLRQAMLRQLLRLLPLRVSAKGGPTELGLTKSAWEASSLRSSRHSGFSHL
# Procedure, shortened: (§1)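 Membranes from CHO cells stably expressing mouse EP1–4, incubated with 2.5 nM [³H]PGE₂ and test compound at various concentrations in 10 mM KH₂PO₄–KOH, 1 mM EDTA, 10 mM MgCl₂, 0.1 mM NaCl, pH 6.0. Incubated 25 °C, 60 min (EP1: 20 min). Filtration on GF/B, ice-cold buffer wash, scintillation counting. Nonspecific binding with excess unlabeled PGE₂. IC50 from regression curve; Ki = IC50/(1+[L]/Kd).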
# [2] = target: Prostaglandin E2 receptor EP2 subtype (Mus musculus, UniProt Q62053); test: Displacement of [3H]-PGE2 from mouse EP2 receptor expressed in CHO cells after 60 mins by liquid scintillation counter; type: cell-based; procedure, shortened: as §1
# [3] = target: T2, Prostaglandin E2 receptor EP3 subtype (Mus musculus, UniProt P30557); test: Displacement of [3H]-PGE2 from mouse EP3 receptor expressed in CHO cells after 60 mins by liquid scintillation counter; type: cell-based; procedure, shortened: as §1
# T2 sequence (P30557 whole entry): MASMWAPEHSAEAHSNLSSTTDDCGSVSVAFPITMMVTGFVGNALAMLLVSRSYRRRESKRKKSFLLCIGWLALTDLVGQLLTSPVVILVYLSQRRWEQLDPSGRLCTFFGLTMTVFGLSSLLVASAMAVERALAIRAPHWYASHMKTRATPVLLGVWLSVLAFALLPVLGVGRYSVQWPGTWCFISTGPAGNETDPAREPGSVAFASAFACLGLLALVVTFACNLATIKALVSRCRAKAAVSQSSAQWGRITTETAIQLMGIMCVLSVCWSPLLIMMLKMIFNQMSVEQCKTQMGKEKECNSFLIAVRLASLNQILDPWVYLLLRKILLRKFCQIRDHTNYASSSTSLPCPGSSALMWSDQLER
# [4] = target: Prostaglandin E2 receptor EP4 subtype (Mus musculus, UniProt P32240); test: Displacement of [3H]-PGE2 from mouse EP4 receptor expressed in CHO cells after 60 mins by liquid scintillation counter; type: cell-based; procedure, shortened: as §1
# [5] = target: Prostaglandin E2 receptor EP4 subtype (Rattus norvegicus, UniProt P43114); test: Agonist activity at rat EP4 receptor expressed in CHO cells assessed as cAMP production after 10 mins by radioimmunoassay; type: functional, cell-based
# Procedure, shortened: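 CHO cells expressing rat EP4 seeded at 1×10^5 cells/well and grown 2 days. Washed with MEM, then 10 min at 37 °C in MEM with 2 µM diclofenac. Preincubated 10 min at 37 °C in assay medium with 1% BSA. Test compound added, 10 min at 37 °C. Stopped with ice-cold 10% trichloroacetic acid. cAMP measured by radioimmunoassay.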
# Rattus norvegicus [6] = test: Inhibition of LPS induced TNF-alpha production in po dosed Sprague-Dawley rat administered 30 mins before LPS challenge measured after 90 mins by ELISA; type: functional
# Procedure, shortened: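 Seven-week-old Sprague–Dawley rats dosed orally with compound in sterile saline containing 20% HP-β-CD. LPS (1 mg/mL in sterile saline) given iv at 10 µg/2 mL/kg 30 min later. Blood drawn by aortic puncture into heparinized syringes 90 min after LPS. Plasma taken after centrifugation at 4 °C and frozen. Result given as ED50.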
# Rattus norvegicus [7] = test: Dose normalized cmax in rat at 1 mg/kg, po; type: ADME, organism-based; parameters: dose 1 mg/kg, route oral; conditions: in vivo
# Procedure, shortened: (§2)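 Rat PK after 1 mg/kg po and 0.1 mg/kg iv. Cmax and AUC normalized to a 1 mg/kg dose.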
# Rattus norvegicus [8] = test: Dose normalized AUC in rat at 1 mg/kg, po; type: ADME, organism-based; parameters: dose 1 mg/kg, route oral; conditions: in vivo; procedure, shortened: as §2
# [9] = Total clearance rat at 0.1 mg/kg, iv and 1 mg/kg, po; type: ADME, organism-based; conditions: in vivo
# Procedure, shortened: (§3)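 Rat pharmacokinetics measured after 1 mg/kg po and 0.1 mg/kg iv dosing.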
# [10] = Volume of distribution at steady state in rat at 0.1 mg/kg, iv and 1 mg/kg, po; type: ADME, organism-based; conditions: in vivo, read-out: Vdss; procedure, shortened: as §3
# [11] = Oral bioavailability in rat at 1 mg/kg; type: ADME, organism-based; conditions: in vivo
# [12] = Cmax in rat at 0.1 mg/kg, iv and 1 mg/kg, po; type: ADME, organism-based; conditions: in vivo; procedure, shortened: as §3
# [13] = AUC in rat at 0.1 mg/kg, iv and 1 mg/kg, po; type: ADME, organism-based; conditions: plasma; procedure, shortened: as §3
# Sequence of Prostaglandin E2 receptor EP4 subtype (Rattus norvegicus, UniProt P43114) (P43114 whole entry): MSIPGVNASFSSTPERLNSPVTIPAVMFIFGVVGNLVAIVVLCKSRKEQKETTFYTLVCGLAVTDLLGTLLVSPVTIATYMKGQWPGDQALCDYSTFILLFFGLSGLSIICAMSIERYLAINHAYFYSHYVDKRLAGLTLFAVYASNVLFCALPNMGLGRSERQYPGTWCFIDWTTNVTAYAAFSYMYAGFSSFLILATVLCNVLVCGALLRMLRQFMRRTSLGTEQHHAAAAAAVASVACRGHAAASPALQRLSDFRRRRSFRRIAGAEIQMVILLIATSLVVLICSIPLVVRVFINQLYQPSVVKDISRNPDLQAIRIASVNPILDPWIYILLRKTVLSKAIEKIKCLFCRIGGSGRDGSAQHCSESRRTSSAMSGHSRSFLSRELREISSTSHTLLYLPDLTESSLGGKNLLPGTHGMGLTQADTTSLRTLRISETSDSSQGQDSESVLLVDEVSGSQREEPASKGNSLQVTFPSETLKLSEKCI
# Sequence of Prostaglandin E2 receptor EP4 subtype (Mus musculus, UniProt P32240) (P32240 whole entry): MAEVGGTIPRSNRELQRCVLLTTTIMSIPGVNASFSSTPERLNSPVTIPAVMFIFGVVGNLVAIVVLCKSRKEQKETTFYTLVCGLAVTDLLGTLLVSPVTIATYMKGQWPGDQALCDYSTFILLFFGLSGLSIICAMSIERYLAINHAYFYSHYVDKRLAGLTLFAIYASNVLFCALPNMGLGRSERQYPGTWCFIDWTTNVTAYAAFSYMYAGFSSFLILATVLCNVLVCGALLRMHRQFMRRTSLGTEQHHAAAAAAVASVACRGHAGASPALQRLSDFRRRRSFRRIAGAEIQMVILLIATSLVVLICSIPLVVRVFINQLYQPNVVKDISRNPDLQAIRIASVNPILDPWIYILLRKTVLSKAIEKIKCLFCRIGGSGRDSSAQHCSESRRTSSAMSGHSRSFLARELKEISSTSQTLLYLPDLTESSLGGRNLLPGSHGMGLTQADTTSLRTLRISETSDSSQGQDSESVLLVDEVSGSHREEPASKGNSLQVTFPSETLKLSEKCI
# Sequence of Prostaglandin E2 receptor EP2 subtype (Q62053 whole entry): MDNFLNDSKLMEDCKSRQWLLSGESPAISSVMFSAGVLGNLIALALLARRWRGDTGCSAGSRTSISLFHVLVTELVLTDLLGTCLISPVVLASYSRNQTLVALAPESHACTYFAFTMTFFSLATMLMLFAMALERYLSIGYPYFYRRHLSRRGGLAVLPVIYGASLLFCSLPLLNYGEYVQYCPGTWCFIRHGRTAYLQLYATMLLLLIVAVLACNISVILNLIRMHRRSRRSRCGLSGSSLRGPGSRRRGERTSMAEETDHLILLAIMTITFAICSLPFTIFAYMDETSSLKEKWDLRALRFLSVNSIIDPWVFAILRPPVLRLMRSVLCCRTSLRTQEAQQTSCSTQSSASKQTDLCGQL
Ki [1] [nM],Ki [2] [nM],Ki [3] [nM],Ki [4] [nM],EC50 [5] [nM],Cmax/dose (Rattus norvegicus [7]) [ng/mL],AUC/dose (Rattus norvegicus [8]) [ng·h/mL],clearance [9] [mL/min/kg],Vd [10] [L/kg],bioavailability [11] [%],Cmax [12] [ng/mL],AUC [13] [ng·h/mL],Structure (SMILES),ED50 (Rattus norvegicus [6]) [mg/kg]
> 10000,> 10000,6400,4.2,36,,,,,,,,O=C(O)CCCSCCN1C(=O)OC[C@@H]1/C=C/[C@@H](O)Cc1ccccc1,
4400,> 10000,2800,2.5,33,,,47,0.291,4.5,5.4,16.1,Cc1cccc(C[C@H](O)/C=C/[C@H]2COC(=O)N2CCSCCCC(=O)O)c1,> 1
2400,> 10000,2700,7.9,18,,,,,,,,CCc1cccc(C[C@H](O)/C=C/[C@H]2COC(=O)N2CCSCCCC(=O)O)c1,
> 10000,> 10000,630,1.5,23,,,,,,,,O=C(O)CCCSCCN1C(=O)OC[C@@H]1/C=C/[C@@H](O)Cc1cccc(Cl)c1,
> 10000,> 10000,1700,29,160,,,,,,,,O=C(O)CCCSCCN1C(=O)OC[C@@H]1/C=C/[C@@H](O)Cc1cccc(OC(F)(F)F)c1,

# The next lines start with the molecule.
Structure (SMILES),Ki [1] [nM],Ki [2] [nM],Ki [3] [nM],Ki [4] [nM],EC50 [5] [nM],Cmax/dose (Rattus norvegicus [7]) [ng/mL],AUC/dose (Rattus norvegicus [8]) [ng·h/mL],clearance [9] [mL/min/kg],Vd [10] [L/kg],bioavailability [11] [%],Cmax [12] [ng/mL],AUC [13] [ng·h/mL],ED50 (Rattus norvegicus [6]) [mg/kg]
COCc1cccc(C[C@H](O)/C=C/[C@H]2CCC(=O)N2CCCCCCC(=O)O)c1,> 10000,> 10000,> 10000,10,15,1.6,6.4,35,0.386,1.2,,,1
COCc1cccc(C[C@H](O)/C=C/[C@H]2CCC(=O)N2CCSCCCC(=O)O)c1,> 10000,8500,> 10000,8,1.3,,,,,,,,
COCc1cccc(C[C@H](O)/C=C/[C@H]2CCC(=O)[C@@H]2CCSCCCC(=O)O)c1,> 10000,470,190,2.4,1.1,,,,,,,,
CCCc1cccc(C[C@H](O)/C=C/[C@H]2COC(=O)N2CCSCCCC(=O)O)c1,> 10000,> 10000,1900,2.4,93,,,,,,,,
O=C(O)CCCSCCN1C(=O)OC[C@@H]1/C=C/[C@@H](O)Cc1cccc(C(F)(F)F)c1,> 10000,> 10000,1600,2,12,,,67,0.631,6.7,3.8,16.7,3
O=C(O)CCCSCCN1C(=O)OC[C@@H]1/C=C/[C@@H](O)Cc1cccc(F)c1,1200,> 10000,4000,20,35,,,,,,,,
O=C(O)CCCSCCN1C(=O)OC[C@@H]1/C=C/[C@@H](O)Cc1cccc(-c2ccccc2)c1,> 10000,> 10000,> 10000,28,450,,,,,,,,
COCc1cccc(C[C@H](O)/C=C/[C@H]2COC(=O)N2CCSCCCC(=O)O)c1,> 10000,> 10000,> 10000,7.2,24,,,,,,,,
